# From ChEMBL document CHEMBL4270603, “Computer-aided drug discovery: Novel 3,9-disubstituted eudistomin U derivatives as potent antibacterial agents” (Eur J Med Chem, 2018)
# Activity calls are given as the source filed them. No cut-off for these calls is given here.
# Columns and labels:
# [1] = tested on: Bacillus cereus; assay: Antibacterial activity against Bacillus cereus CGMCC 1.1846 measured after 12 to 14 hrs; assay type: functional
# Summary of the method: (§1)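 Twofold (double) dilution method for in vitro antibacterial activity, with fosfomycin sodium, ciprofloxacin and propineb as positive controls.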
# [2] = tested on: Ralstonia solanacearum; assay: Antibacterial activity against Ralstonia solanacearum CGMCC 1.12711 measured after 12 to 14 hrs; assay type: functional
# Summary of the method: (§2)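 In vitro double dilution method, run alongside fosfomycin sodium, ciprofloxacin and propineb as positive controls.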
# [3] = tested on: Staphylococcus aureus; assay: Antibacterial activity against Staphylococcus aureus CGMCC 1.8721 measured after 12 to 14 hrs; assay type: functional; summary of the method: as §1
# [4] = tested on: Staphylococcus aureus; assay: Antibacterial activity against methicillin-resistant Staphylococcus aureus ATCC 43300 measured after 12 to 14 hrs; assay type: functional; summary of the method: as §2
# [5] = tested on: Bacillus cereus; assay: Potency index, ratio of ciprofloxacin MIC to test compound MIC for Bacillus cereus CGMCC 1.1846; assay type: functional
# [6] = tested on: Ralstonia solanacearum; assay: Potency index, ratio of propineb MIC to test compound MIC for Ralstonia solanacearum CGMCC 1.12711; assay type: functional
# [7] = tested on: Staphylococcus aureus; assay: Bactericidal activity against Staphylococcus aureus assessed as disruption of bacterial membrane at 1.5625 micromol/l after 1 hr by Hoechst/propidium iodide staining based fluorescence microscopic analysis; assay type: functional, organism-based
# Summary of the method: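 S. aureus cells were incubated with compound for 1 h, then dual-stained with Hoechst and propidium iodide and imaged by fluorescence microscopy, with untreated cells as the control. Hoechst enters intact cells and gives blue fluorescence. PI gives red fluorescence only when the membrane is disrupted. Blue, red and merged channels were compared.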
# [8] = tested on: Staphylococcus aureus; assay: Induction of morphological changes in Staphylococcus aureus assessed as appearance of irregular cell surface at 1.5625 micromol/l after 1 hr by scanning electron microscopic analysis; assay type: functional, organism-based
# Summary of the method: (§3)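 Cell-surface morphology of compound-treated S. aureus was imaged by scanning electron microscopy and compared with an untreated blank group.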
# [9] = tested on: Calf thymus DNA; assay: Binding affinity to calf thymus DNA by isothermal titration calorimetric method; assay type: nucleic-acid assay, Bos taurus
# Summary of the method: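 DNA was titrated with compound by isothermal titration calorimetry at 298 K. Heat flow was recorded over time, and thermodynamic constants were obtained by fitting to an independent binding model.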
# [10] = tested on: Staphylococcus aureus; assay: Induction of morphological changes in Staphylococcus aureus assessed as disruption of cell membrane at 0.5 MIC after 1 hr by transmission electron microscopic analysis; assay type: functional, organism-based; details: 0.5 M
# Summary of the method: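 S. aureus cells were exposed to compound for 1 h, then imaged by transmission electron microscopy for cell-membrane boundary integrity, with untreated cells as the comparison.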
# [11] = tested on: Staphylococcus aureus; assay: Induction of morphological changes in Staphylococcus aureus assessed as appearance of rough cell surface at 1.5625 micromol/l after 1 hr by scanning electron microscopic analysis; assay type: functional, organism-based; summary of the method: as §3
# [12] = tested on: Staphylococcus aureus; assay: Potency index, ratio of ciprofloxacin MIC to test compound MIC for methicillin-resistant Staphylococcus aureus ATCC 43300; assay type: functional
SMILES,MIC [1],MIC [2],MIC [3],MIC [4],further results
COC(=O)c1cc2c3ccccc3n(Cc3ccc(Br)cc3)c2c(-c2cn(C(C)=O)c3ccccc23)n1,> 100 µM,> 100 µM,> 100 µM,> 100 µM,
COC(=O)c1cc2c3ccccc3n(Cc3ccc(F)cc3)c2c(-c2cn(C(C)=O)c3ccccc23)n1,> 100 µM,> 100 µM,> 100 µM,> 100 µM,
COC(=O)c1cc2c3ccccc3n(Cc3ccc(Cl)cc3)c2c(-c2cn(C(C)=O)c3ccccc23)n1,> 100 µM,> 100 µM,> 100 µM,> 100 µM,
OCc1cc2c3ccccc3n(Cc3ccccc3Cl)c2c(-c2c[nH]c3ccccc23)n1,50 µM,25 µM,25 µM,> 100 µM,
OCc1cc2c3ccccc3n(Cc3ccc(C(F)(F)F)cc3)c2c(-c2c[nH]c3ccccc23)n1,25 µM,25 µM,25 µM,25 µM,
C[C@@H]1O[C@@H]1P(=O)(O)O [PHOSPHOMYCIN DISODIUM],25 µM,50 µM,100 µM,50 µM,
Cc1ccccc1Cn1c2ccccc2c2cc(CO)nc(-c3c[nH]c4ccccc34)c21,50 µM,12.5 µM,25 µM,> 100 µM,
COC(=O)c1cc2c3ccccc3n(Cc3cccc(Br)c3)c2c(-c2cn(C(C)=O)c3ccccc23)n1,> 100 µM,> 100 µM,> 100 µM,> 100 µM,
COC(=O)c1cc2c3ccccc3n(Cc3ccccc3C)c2c(-c2cn(C(C)=O)c3ccccc23)n1,100 µM,> 100 µM,> 100 µM,> 100 µM,
Cc1cccc(Cn2c3ccccc3c3cc(CO)nc(-c4c[nH]c5ccccc45)c32)c1,3.12 µM,3.12 µM,3.12 µM,100 µM,Ratio [5]: 2
OCc1cc2c3ccccc3n(Cc3cccc(F)c3)c2c(-c2c[nH]c3ccccc23)n1,50 µM,50 µM,25 µM,> 100 µM,
OCc1cc2c3ccccc3n(Cc3ccc(Cl)cc3)c2c(-c2c[nH]c3ccccc23)n1,12.5 µM,12.5 µM,25 µM,50 µM,
Cc1ccc(Cn2c3ccccc3c3cc(CO)nc(-c4c[nH]c5ccccc45)c32)cc1,25 µM,12.5 µM,25 µM,25 µM,
COC(=O)c1cc2c3ccccc3n(Cc3ccccc3F)c2c(-c2cn(C(C)=O)c3ccccc23)n1,> 100 µM,> 100 µM,> 100 µM,> 100 µM,
OCc1cc2c3ccccc3n(Cc3cccc(Br)c3)c2c(-c2c[nH]c3ccccc23)n1,25 µM,25 µM,25 µM,> 100 µM,
COC(=O)c1cc2c3ccccc3n(Cc3cccc(C)c3)c2c(-c2cn(C(C)=O)c3ccccc23)n1,> 100 µM,> 100 µM,> 100 µM,> 100 µM,
OCc1cc2c3ccccc3n(Cc3ccccc3)c2c(-c2c[nH]c3ccccc23)n1,12.5 µM,12.5 µM,12.5 µM,100 µM,
COC(=O)c1cc2c([nH]c3ccccc32)c(-c2cn(C(C)=O)c3ccccc23)n1,> 100 µM,> 100 µM,> 100 µM,> 100 µM,

SMILES,MIC [1],MIC [2],MIC [3],MIC [4],further results
OCc1cc2c3ccccc3n(Cc3cccc(C(F)(F)F)c3)c2c(-c2c[nH]c3ccccc23)n1,3.12 µM,3.12 µM,3.12 µM,12.5 µM,Ratio [5]: 2
OCc1cc2c3ccccc3n(Cc3ccccc3Br)c2c(-c2c[nH]c3ccccc23)n1,25 µM,50 µM,12.5 µM,> 100 µM,
COC(=O)c1cc2c3ccccc3n(Cc3cccc(Cl)c3)c2c(-c2cn(C(C)=O)c3ccccc23)n1,> 100 µM,> 100 µM,> 100 µM,> 100 µM,
OCc1cc2c3ccccc3n(Cc3ccc(Br)cc3)c2c(-c2c[nH]c3ccccc23)n1,3.12 µM,1.56 µM,3.12 µM,3.12 µM,Ratio [6]: 16; Activity [7]: Active; Activity [8]: Active; Kd [9]: 553 nM; Ka ([9]; Bos taurus): 1.81 ×10⁶ /M; Activity [10]: Active; Activity [11]: Active; Ratio [12]: 4; Ratio [5]: 2
COC(=O)c1cc2c3ccccc3n(Cc3cccc(F)c3)c2c(-c2cn(C(C)=O)c3ccccc23)n1,> 100 µM,> 100 µM,> 100 µM,> 100 µM,
COC(=O)c1cc2c3ccccc3n(Cc3ccccc3C(F)(F)F)c2c(-c2cn(C(C)=O)c3ccccc23)n1,> 100 µM,> 100 µM,> 100 µM,> 100 µM,
COC(=O)c1cc2c3ccccc3n(Cc3ccccc3Br)c2c(-c2cn(C(C)=O)c3ccccc23)n1,> 100 µM,> 100 µM,> 100 µM,> 100 µM,
OCc1cc2c3ccccc3n(Cc3cccc(Cl)c3)c2c(-c2c[nH]c3ccccc23)n1,25 µM,50 µM,25 µM,> 100 µM,
OCc1cc2c3ccccc3n(Cc3ccccc3F)c2c(-c2c[nH]c3ccccc23)n1,50 µM,25 µM,25 µM,> 100 µM,
COC(=O)c1cc2c3ccccc3n(Cc3ccc(C(F)(F)F)cc3)c2c(-c2cn(C(C)=O)c3ccccc23)n1,> 100 µM,> 100 µM,> 100 µM,> 100 µM,
COC(=O)c1cc2c3ccccc3n(Cc3ccccc3Cl)c2c(-c2cn(C(C)=O)c3ccccc23)n1,> 100 µM,> 100 µM,100 µM,> 100 µM,
O=C(O)c1cn(C2CC2)c2cc(N3CCNCC3)c(F)cc2c1=O [CIPROFLOXACIN],6.25 µM,3.12 µM,3.12 µM,12.5 µM,
OCc1cc2c3ccccc3n(Cc3ccccc3C(F)(F)F)c2c(-c2c[nH]c3ccccc23)n1,50 µM,50 µM,50 µM,100 µM,
COC(=O)c1cc2c3ccccc3n(Cc3ccccc3)c2c(-c2cn(C(C)=O)c3ccccc23)n1,> 100 µM,> 100 µM,> 100 µM,> 100 µM,
COC(=O)c1cc2c3ccccc3n(Cc3cccc(C(F)(F)F)c3)c2c(-c2cn(C(C)=O)c3ccccc23)n1,> 100 µM,> 100 µM,> 100 µM,> 100 µM,
COC(=O)c1cc2c3ccccc3n(Cc3ccc(C)cc3)c2c(-c2cn(C(C)=O)c3ccccc23)n1,> 100 µM,> 100 µM,> 100 µM,> 100 µM,
OCc1cc2c3ccccc3n(Cc3ccc(F)cc3)c2c(-c2c[nH]c3ccccc23)n1,3.12 µM,6.25 µM,6.25 µM,3.12 µM,Ratio [12]: 4; Ratio [5]: 2
